Experimental data of several laboratories.
Compare with care: the assays were run in different laboratories.
Effect on: cell growth or viability

SMILES	cell line	method	concentration	time	endpoint	value
CC(=NNC(N)=S)c1ccc(Nc2nnc(-c3ccc(Cl)cc3)c3ccccc23)cc1	HepG2	MTT	10 µM	24 h	viability	7.32%
CC(C)(C)c1cnc(CSc2cnc(NC(=O)C3CCN(CCCCSc4cccc5c4C(=O)N(C4CCC(=O)NC4=O)C5=O)CC3)s2)o1 (stereo not drawn)	HH	CCK-8	50 nM		viability	96.8%
CNc1ncc2c(/C=C/C(=O)N3CCC(OC)CC3)nn(Cc3cccc(OC)c3)c2n1	OE33	resazurin		5 days	EC50	2.89 µM
CC(C)(C)c1cnc(CSc2cnc(NC(=O)C3CCN(C(=O)CCCSc4cccc5c4C(=O)N(C4CCC(=O)NC4=O)C5=O)CC3)s2)o1 (stereo not drawn)	HH	CCK-8	0.25 µM		viability	86.7%
CNc1ncc2c(/C=C/C(=O)N3CCC(OC)CC3)nn(Cc3ccccc3C(F)(F)F)c2n1	OE33	resazurin		5 days	EC50	11.4 µM
CC(C)(C)c1cnc(CSc2cnc(NC(=O)C3CCN(CCCCCCCSc4cccc5c4C(=O)N(C4CCC(=O)NC4=O)C5=O)CC3)s2)o1 (stereo not drawn)	HH	CCK-8	0.5 µM		viability	0%
CCOC(Cn1nc(/C=C/C(=O)N2CCC(OC)CC2)c2cnc(NC)nc21)OCC	OE33	resazurin		5 days	EC50	> 30 µM
O=C(Nc1ccc(Oc2nnc(-c3ccc(Cl)cc3)c3ccccc23)cc1)c1ccccc1	HepG2	MTT	2.5 µM	24 h	viability	3.4%
CCOC(=O)c1nn(-c2cccc(Cl)c2)/c(=N/N=C(\C)c2ccc(NC(=O)c3ccccc3)cc2)s1	HepG2	MTT	0.625 µM		viability	3.18%
C=CC(=O)NC1CCN(c2ncc3ncnc(Nc4ccc(Oc5ccc6c(c5)ncn6C)c(C)c4)c3n2)CC1	SBC-5				EC50	0.325 µM
CC(=O)Nc1ccc(Oc2nnc(-c3ccc(Cl)cc3)c3ccccc23)cc1	HepG2	MTT	0.625 µM		cell death	88.3%
CNc1ncc2c(/C=C/C(=O)N3CCC(OC)CC3)nn(CC3CCCCC3)c2n1	OE33	resazurin		5 days	EC50	6.51 µM
CC(C)(C)c1cnc(CSc2cnc(NC(=O)C3CCN(CCCCCCCCSc4cccc5c4CN(C4CCC(=O)NC4=O)C5=O)CC3)s2)o1 (stereo not drawn)	HH	CCK-8	0.5 µM		viability	0%
CNc1ncc2c(/C=C/C(=O)N3CCC(OC)CC3)nn(CC3OCCO3)c2n1	OE33	resazurin		5 days	EC50	> 30 µM
CC(C)(C)c1cnc(CSc2cnc(NC(=O)C3CCN(C(=O)COCCOCCSc4cccc5c4C(=O)N(C4CCC(=O)NC4=O)C5=O)CC3)s2)o1 (stereo not drawn)	HH	CCK-8	0.1 µM		viability	100%
O=C(Nc1ccc(Oc2nnc(-c3ccc(Cl)cc3)c3ccccc23)cc1)c1cccc([N+](=O)[O-])c1	HepG2	MTT	5 µM		cell death	94.8%
CNc1ncc2c(/C=C/C(=O)N3CCC(C)CC3)nn(CC3CCCC3)c2n1	OE33	resazurin		5 days	EC50	> 30 µM
CC(C)(C)c1cnc(CSc2cnc(NC(=O)C3CCN(CCCCCCCCSc4cccc5c4C(=O)N(C4CCC(=O)NC4=O)C5=O)CC3)s2)o1 (stereo not drawn)	HH	CCK-8	0.25 µM		viability	0%
CC(=NNC(=O)c1ccccc1Cl)c1ccc(Nc2nnc(-c3ccc(Cl)cc3)c3ccccc23)cc1	HepG2	MTT	0.312 µM		cell death	19.8%
CNc1ncc2c(/C=C/C(=O)N3CCOCC3)nn(CC3CCCC3)c2n1	OE33	resazurin		5 days	EC50	> 30 µM
S=C(Nc1ccccc1)Nc1ccc(Oc2nnc(-c3ccc(Cl)cc3)c3ccccc23)cc1	HepG2	MTT	1.25 µM	24 h	viability	57.1%
Nc1ncnc2c1c(/C=C/C(=O)N1CCC(O)CC1)nn2CC1CCCC1	OE33	resazurin		5 days	EC50	> 30 µM
CC(=NNC(=O)c1cccnc1)c1ccc(Nc2nnc(-c3ccc(Cl)cc3)c3ccccc23)cc1	HepG2	MTT	5 µM		cell death	96.8%
CCOC(=O)c1nn(-c2cccc(Cl)c2)/c(=N/N=C(\C)c2ccc(NC(=O)c3ccc(Cl)cc3)cc2)s1	HepG2	MTT	0.156 µM		viability	24.6%
